Laboratory results: ChEMBL document CHEMBL3616431, “Exploring the 3-piperidin-4-yl-1H-indole scaffold as a novel antimalarial chemotype” (Eur J Med Chem, 2015)

Key:
[1] = system: Plasmodium falciparum; assay: Antimalarial activity against chloroquine-resistant Plasmodium falciparum Dd2 infected in human erythrocyte assessed as growth inhibition at 5 uM by SYBR Green-1 assay; format: functional
Method in brief: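 Erythrocytic-stage P. falciparum Dd2 growth inhibition at a fixed 5 µM single concentration. Synchronized ring-stage parasites in RPMI-1640 with 0.5% AlbuMAX II, 1.0% hematocrit, 1.0% initial parasitemia. Incubated 72 h under standard culture conditions, then stained with SYBR Green I (1:5,000). Fluorescence read at ex 494 nm, em 530 nm after room-temperature storage.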

[2] = system: Plasmodium falciparum; assay: Antimalarial activity against chloroquine-resistant Plasmodium falciparum Dd2 infected in human erythrocyte assessed as growth inhibition by SYBR Green-1 assay; format: functional, organism-based
Method in brief: (§1)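 Dose-response EC50 against Dd2 and 3D7. Synchronized ring-stage parasites in RPMI-1640 with 0.5% AlbuMAX II, 1.0% hematocrit, 1.0% initial parasitemia. Triplicate 12-point 2-fold serial dilutions, incubated 72 h under standard culture conditions. Read-out by SYBR Green I (1:5,000) fluorescence, ex 494/em 530 nm. EC50 by non-linear regression after background subtraction and normalization.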

[3] = system: Plasmodium falciparum; assay: Antimalarial activity against chloroquine-sensitive Plasmodium falciparum 3D7 infected in human erythrocyte assessed as growth inhibition by SYBR Green-1 assay; format: functional, organism-based; method in brief: as §1
[4] = Selectivity index, ratio of EC50 for human HepG2A16 cells to EC50 for chloroquine-sensitive Plasmodium falciparum 3D7 infected in human erythrocyte; format: toxicity; settings: read-out: Ratio EC50
Method in brief: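 Selectivity index computed as HepG2 A16 MTT EC50 (48 h exposure) divided by P. falciparum 3D7 EC50 (72 h SYBR Green I assay).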

[5] = system: HepG2; assay: Cytotoxicity against human HepG2A16 cells after 48 hrs by MTT assay; format: cell-based; settings: HepG2A16, 48 h
Method in brief: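 HepG2 A16 cells seeded at 1 × 10^4 cells/well, adhered overnight. Exposed to seven ten-fold dilutions (100 µM–1 nM); drug-free medium as negative control. Medium with compound renewed at 24 h, total 48 h. MTT (5 mg/mL stock in PBS) added for 3 h, then supernatant removed and acidified isopropanol added for read-out.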

[6] = Selectivity index, ratio of EC50 for human HepG2A16 cells to EC50 for chloroquine-resistant Plasmodium falciparum Dd2 infected in human erythrocyte; format: toxicity; settings: read-out: Ratio EC50
Method in brief: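 Selectivity index computed as HepG2 A16 MTT EC50 (48 h exposure) divided by P. falciparum Dd2 EC50 (72 h SYBR Green I assay).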

[7] = system: HepG2; assay: Cytotoxicity against human HepG2A16 cells; format: cell-based
Method in brief: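 HepG2 A16 cells seeded at 1 × 10^4 cells/well and left to adhere overnight. Exposed to 7 ten-fold dilutions (100 µM–1 nM), drug-free medium as negative control. Medium with compound renewed at 24 h, total 48 h exposure. Viability by MTT (5 mg/mL stock in PBS, 3 h), formazan dissolved in acidified isopropanol; EC50 reported.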

[8] = system: Plasmodium falciparum; assay: Antimalarial activity against chloroquine-sensitive Plasmodium falciparum 3D7; format: functional, organism-based

SMILES	inhibition at 5 µM [1]	other results
O=C(c1ccccn1)N1CCC(c2c[nH]c3ccccc23)CC1	< 10%	–
COc1cc(O)cc(OC)c1CN1CCC(c2c[nH]c3ccccc23)CC1	< 10%	–
O=C(c1ccccc1)N1CCC(C(=O)N2CCC(c3c[nH]c4ccccc34)CC2)CC1	< 10%	–
c1ccc2c(C3CCN(Cc4csc5ccccc45)CC3)c[nH]c2c1	16%	–
CC(=O)N1CCC(C(=O)N2CCC(c3c[nH]c4ccccc34)CC2)CC1	10%	–
COc1cc(OC)cc(C(=O)N2CCC(C(=O)N3CCC(c4c[nH]c5ccccc45)CC3)CC2)c1	10%	–
CCN(CC)Cc1cc(Nc2ccnc3cc(Cl)ccc23)ccc1O [AMODIAQUINE]	–	EC50 [2]: 12.3 nM; EC50 [3]: 5.85 nM
O=C(c1cccs1)N1CCC(c2c[nH]c3ccccc23)CC1	< 10%	–
O=C1C(O)=C([C@H]2CC[C@H](c3ccc(Cl)cc3)CC2)C(=O)c2ccccc21 [ATOVAQUONE]	–	EC50 [2]: 0.19 nM; EC50 [3]: 0.35 nM
c1ccc(CN2CCC(c3c[nH]c4ccccc34)CC2)cc1	15%	–
Clc1ccc2nccc(N3CCC(c4c[nH]c5ccccc45)CC3)c2c1	32%	selectivity ratio [4]: 0.67; EC50 [5]: 4240 nM; EC50 [2]: 5010 nM; selectivity ratio [6]: 0.85; EC50 [3]: 6300 nM
c1ccc2c(C3CCNCC3)c[nH]c2c1	< 10%	–
O=C(c1cccnc1)N1CCC(c2c[nH]c3ccccc23)CC1	100%	selectivity ratio [4]: 3.37; EC50 [5]: 12800 nM; EC50 [2]: 2950 nM; selectivity ratio [6]: 4.33; EC50 [3]: 3800 nM
C[C@H]1[C@H](OC(=O)CCC(=O)O)O[C@@H]2O[C@@]3(C)CC[C@H]4[C@H](C)CC[C@@H]1[C@@]24OO3 [ARTESUNATE]	–	EC50 [2]: 1.76 nM; EC50 [3]: 1.97 nM
CC(C)=CCC[C@H](C)CCN1CCC(c2c[nH]c3ccccc23)CC1	17%	–
COc1cc(Cl)c(CN2CCC(c3c[nH]c4ccccc34)CC2)c(Cl)c1OC	< 10%	–
c1ccc2c(C3CCN(Cc4ccncc4)CC3)c[nH]c2c1	< 10%	–
O=Cc1ccc(CN2CCC(c3c[nH]c4ccccc34)CC2)cc1	20%	–
COc1ccc(OC)c(C(=O)N2CCC(c3c[nH]c4ccccc34)CC2)c1	< 10%	–
c1ccc2c(C3CCN(CC4CCNCC4)CC3)c[nH]c2c1	< 10%	–
O=C(c1cccnc1)N1CCC(C(=O)N2CCC(c3c[nH]c4ccccc34)CC2)CC1	30%	–
c1ccc2c(C3CCN(Cc4ccc(CN5CCOCC5)cc4)CC3)c[nH]c2c1	66%	–

SMILES	inhibition at 5 µM [1]	other results
CC(=O)N1CCC(c2c[nH]c3ccccc23)CC1	< 10%	–
OCCOc1cccc(CN2CCC(c3c[nH]c4ccccc34)CC2)c1	< 10%	–
CC(=O)n1cc(CN2CCC(c3c[nH]c4ccccc34)CC2)c2ccccc21	70%	–
O=C(c1ccccc1)N1CCC(c2c[nH]c3ccccc23)CC1	< 10%	–
CCN(CC)CCCC(C)Nc1ccnc2cc(Cl)ccc12 (stereo unspecified) [CHLOROQUINE]	–	EC50 [2]: 285 nM; EC50 [3]: 23 nM
O=C(c1ccncc1)N1CCC(c2c[nH]c3ccccc23)CC1	14%	–
O=C(c1ccc(F)cc1)N1CCC(c2c[nH]c3ccccc23)CC1	< 10%	–
Oc1cccc2ccc(CN3CCC(c4c[nH]c5ccccc45)CC3)nc12	< 10%	–
Clc1ccc2nccc(N3CCC(CN4CCC(c5c[nH]c6ccccc56)CC4)CC3)c2c1	100%	selectivity ratio [4]: 16.1; EC50 [5]: 3860 nM; EC50 [2]: 940 nM; EC50 [7]: > 10000 nM; selectivity ratio [6]: 4.1; EC50 [8]: 34 nM; EC50 [3]: 240 nM
Fc1ccc(CN2CCC(c3c[nH]c4ccccc34)CC2)cc1	14%	–
Cc1c(CN2CCC(c3c[nH]c4ccccc34)CC2)c(=O)n(-c2ccccc2)n1C	< 10%	–
c1ccc2c(C3CCN(Cc4ccc(CN5CCCCC5)cc4)CC3)c[nH]c2c1	100%	EC50 [2]: 2910 nM; EC50 [3]: 1350 nM
c1csc(CN2CCC(c3c[nH]c4ccccc34)CC2)c1	< 10%	–
O=C(c1cnccn1)N1CCC(c2c[nH]c3ccccc23)CC1	< 10%	–
Cc1ccccc1CN1CCC(c2c[nH]c3ccccc23)CC1	11%	–
FC(F)(F)c1ccc(CN2CCC(c3c[nH]c4ccccc34)CC2)cc1	< 10%	–
c1ccc2c(C3CCN(Cc4ccc(CN5CCC(c6c[nH]c7ccccc67)CC5)cc4)CC3)c[nH]c2c1	100%	selectivity ratio [4]: 5.75; EC50 [5]: 460 nM; EC50 [2]: 210 nM; selectivity ratio [6]: 2.19; EC50 [3]: 80 nM
c1ccc2c(C3CCN(CC4CCCCC4)CC3)c[nH]c2c1	< 10%	–
O=C(c1ccc(C(=O)N2CCC(c3c[nH]c4ccccc34)CC2)cc1)N1CCC(c2c[nH]c3ccccc23)CC1	80%	–
O=C(c1ccc(F)cc1)N1CCC(C(=O)N2CCC(c3c[nH]c4ccccc34)CC2)CC1	< 10%	–
O=C(c1cccs1)N1CCC(C(=O)N2CCC(c3c[nH]c4ccccc34)CC2)CC1	< 10%	–
